Reference: paper PMC3896217 (Biochemistry, 2013)

Molecular target: T1, B31 DBPA (Borreliella burgdorferi, UniProt O50917)
T1 sequence (O50917 24-191): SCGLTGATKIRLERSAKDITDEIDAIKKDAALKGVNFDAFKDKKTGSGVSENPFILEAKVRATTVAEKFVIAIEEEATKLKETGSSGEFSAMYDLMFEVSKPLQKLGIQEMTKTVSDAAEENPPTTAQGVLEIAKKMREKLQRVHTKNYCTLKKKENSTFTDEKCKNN
Assay: NMR control titration for non-specific TEMPO-DBPA interactions
Type: binding, Borrelia burgdorferi
Conditions: similar protein-to-ligand ratios as TEMPO-labeled heparin dp6
How it was run: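 Samples of 400 μL held 150 to 200 μM ¹⁵N-labelled B31 WT DBPA in 50 mM NaH₂PO₄, pH 6.5, 150 mM NaCl. The DBPA construct was a His-tagged fusion expressed in E. coli BL21(DE3) in M9 medium, Ni-affinity purified and cleaved with USP2. Amide ¹H transverse relaxation was measured with delays of 1, 4.5, 8, 11.5, 15 and 18.5 ms.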

CC1(C)CC(N)CC(C)(C)N1[O] [4-amino-TEMPO]
changes in transverse relaxation rates of the protein: no significant changes
